Measured values from ChEMBL document CHEMBL4052702 (Bioorg Med Chem Lett, 2017).

Experiments:
Homo sapiens [1] = species: Homo sapiens; experiment: Inhibition of HDAC in human HeLa-S3 cells lysates assessed as remaining enzyme activity at 4 x 10^-6 M pre-incubated for 15 mins before HDAC-Glo I/II substrate addition and measured after 30 mins post substrate addition; type: cell-free
Homo sapiens [2] = species: Homo sapiens; experiment: Inhibition of HDAC in human HeLa-S3 cells lysates assessed as remaining enzyme activity at 2 x 10^-6 M pre-incubated for 15 mins before HDAC-Glo I/II substrate addition and measured after 30 mins post substrate addition; type: cell-free
Histone deacetylase 2 [3] = molecular target: T1, Histone deacetylase 2 (Homo sapiens, UniProt Q92769); experiment: Inhibition of HDAC2 (unknown origin) assessed as remaining enzyme activity at 0.125 uM by ELISA-based assay
How it was run: (§1)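 Isoform screen by ELISA-based HDAC activity assay against HDAC1, HDAC2, HDAC3 and HDAC6. Each analog was tested at one final concentration: 0.025, 0.125, 0.25 or 1.25 µM. Read-out is percent deacetylase activity remaining, given as the mean with standard error of at least two independent trials.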

Histone deacetylase 3 [4] = molecular target: T2, Histone deacetylase 3 (Homo sapiens, UniProt O15379); experiment: Inhibition of HDAC3 (unknown origin) assessed as remaining enzyme activity at 0.125 uM by ELISA-based assay; how it was run: as §1
Homo sapiens [5] = species: Homo sapiens; experiment: Inhibition of HDAC in human HeLa-S3 cells lysates assessed as remaining enzyme activity at 1 x 10^-6 M pre-incubated for 15 mins before HDAC-Glo I/II substrate addition and measured after 30 mins post substrate addition; type: cell-free
Homo sapiens [6] = species: Homo sapiens; experiment: Inhibition of HDAC in human HeLa-S3 cells lysates assessed as remaining enzyme activity at 5 x 10^-7 M pre-incubated for 15 mins before HDAC-Glo I/II substrate addition and measured after 30 mins post substrate addition; type: cell-free
[7] = Inhibition of HDAC in human HeLa-S3 cells lysates pre-incubated for 15 mins before HDAC-Glo I/II substrate addition and measured after 30 mins post substrate addition; type: cell-based
[8] = molecular target: T3, Protein deacetylase HDAC6 (Homo sapiens) (UniProt Q9UBN7); experiment: Inhibition of HDAC6 (unknown origin) assessed as remaining enzyme activity at 0.125 uM by ELISA-based assay; how it was run: as §1
T3 sequence (whole entry): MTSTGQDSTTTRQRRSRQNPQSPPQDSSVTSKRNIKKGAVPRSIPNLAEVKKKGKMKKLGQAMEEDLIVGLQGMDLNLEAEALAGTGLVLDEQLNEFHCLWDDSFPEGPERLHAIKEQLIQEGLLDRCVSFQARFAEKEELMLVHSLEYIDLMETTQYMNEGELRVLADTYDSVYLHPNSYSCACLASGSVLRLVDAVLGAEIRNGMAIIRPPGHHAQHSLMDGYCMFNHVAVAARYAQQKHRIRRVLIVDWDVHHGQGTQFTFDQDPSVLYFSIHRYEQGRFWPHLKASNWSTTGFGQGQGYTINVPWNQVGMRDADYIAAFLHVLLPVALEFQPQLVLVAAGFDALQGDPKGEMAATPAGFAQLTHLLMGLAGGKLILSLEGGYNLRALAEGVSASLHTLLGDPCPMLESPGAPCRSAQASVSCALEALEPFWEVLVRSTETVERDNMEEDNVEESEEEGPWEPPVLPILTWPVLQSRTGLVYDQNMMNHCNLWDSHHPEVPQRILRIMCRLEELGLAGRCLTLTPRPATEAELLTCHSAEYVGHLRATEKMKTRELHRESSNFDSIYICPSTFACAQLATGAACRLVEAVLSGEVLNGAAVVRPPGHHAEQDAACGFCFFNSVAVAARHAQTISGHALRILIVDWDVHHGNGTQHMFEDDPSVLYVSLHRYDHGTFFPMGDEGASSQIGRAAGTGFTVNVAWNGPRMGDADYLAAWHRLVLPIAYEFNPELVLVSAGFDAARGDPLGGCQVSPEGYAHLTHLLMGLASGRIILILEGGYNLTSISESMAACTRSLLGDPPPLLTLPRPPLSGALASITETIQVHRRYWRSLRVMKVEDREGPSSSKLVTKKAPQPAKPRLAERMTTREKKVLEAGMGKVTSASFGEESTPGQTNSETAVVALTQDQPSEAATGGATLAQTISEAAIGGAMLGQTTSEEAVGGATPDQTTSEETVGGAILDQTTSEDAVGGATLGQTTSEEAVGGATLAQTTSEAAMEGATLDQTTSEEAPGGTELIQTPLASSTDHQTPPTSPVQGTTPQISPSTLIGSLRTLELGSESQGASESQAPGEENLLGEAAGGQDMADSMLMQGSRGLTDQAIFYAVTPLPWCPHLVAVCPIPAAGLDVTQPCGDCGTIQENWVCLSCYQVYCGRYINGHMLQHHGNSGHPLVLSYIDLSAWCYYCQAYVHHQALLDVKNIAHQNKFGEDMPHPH

Histone deacetylase 1 [9] = molecular target: T4, Histone deacetylase 1 (Homo sapiens, UniProt Q13547); experiment: Inhibition of HDAC1 (unknown origin) assessed as remaining enzyme activity at 0.125 uM by ELISA-based assay; how it was run: as §1
Homo sapiens [10] = species: Homo sapiens; experiment: Inhibition of HDAC in human HeLa-S3 cells lysates assessed as remaining enzyme activity at 8 x 10^-6 M pre-incubated for 15 mins before HDAC-Glo I/II substrate addition and measured after 30 mins post substrate addition; type: cell-free
Histone deacetylase 1 [11] = molecular target: T4, Histone deacetylase 1; experiment: Inhibition of HDAC1 (unknown origin) assessed as remaining enzyme activity at 0.025 uM by ELISA-based assay; how it was run: as §1
Histone deacetylase 3 [12] = molecular target: T2, Histone deacetylase 3; experiment: Inhibition of HDAC3 (unknown origin) assessed as remaining enzyme activity at 0.025 uM by ELISA-based assay; how it was run: as §1
Histone deacetylase 2 [13] = molecular target: T1, Histone deacetylase 2; experiment: Inhibition of HDAC2 (unknown origin) assessed as remaining enzyme activity at 0.025 uM by ELISA-based assay; how it was run: as §1
Homo sapiens [14] = species: Homo sapiens; experiment: Inhibition of HDAC in human HeLa-S3 cells lysates assessed as remaining enzyme activity at 2.5 x 10^-7 M pre-incubated for 15 mins before HDAC-Glo I/II substrate addition and measured after 30 mins post substrate addition; type: cell-free
Homo sapiens [15] = species: Homo sapiens; experiment: Inhibition of HDAC in human HeLa-S3 cells lysates assessed as remaining enzyme activity at 6.25 x 10^-8 M pre-incubated for 15 mins before HDAC-Glo I/II substrate addition and measured after 30 mins post substrate addition; type: cell-free
Homo sapiens [16] = species: Homo sapiens; experiment: Inhibition of HDAC in human HeLa-S3 cells lysates assessed as remaining enzyme activity at 1.25 x 10^-7 M pre-incubated for 15 mins before HDAC-Glo I/II substrate addition and measured after 30 mins post substrate addition; type: cell-free
[17] = molecular target: T3, Protein deacetylase HDAC6 (Homo sapiens); experiment: Inhibition of HDAC6 (unknown origin) assessed as remaining enzyme activity at 0.025 uM by ELISA-based assay; how it was run: as §1
Homo sapiens [18] = species: Homo sapiens; experiment: Inhibition of HDAC in human HeLa-S3 cells lysates assessed as remaining enzyme activity at 3.13 x 10^-8 M pre-incubated for 15 mins before HDAC-Glo I/II substrate addition and measured after 30 mins post substrate addition; type: cell-free

T1 sequence (Q92769 whole entry, canonical isoform): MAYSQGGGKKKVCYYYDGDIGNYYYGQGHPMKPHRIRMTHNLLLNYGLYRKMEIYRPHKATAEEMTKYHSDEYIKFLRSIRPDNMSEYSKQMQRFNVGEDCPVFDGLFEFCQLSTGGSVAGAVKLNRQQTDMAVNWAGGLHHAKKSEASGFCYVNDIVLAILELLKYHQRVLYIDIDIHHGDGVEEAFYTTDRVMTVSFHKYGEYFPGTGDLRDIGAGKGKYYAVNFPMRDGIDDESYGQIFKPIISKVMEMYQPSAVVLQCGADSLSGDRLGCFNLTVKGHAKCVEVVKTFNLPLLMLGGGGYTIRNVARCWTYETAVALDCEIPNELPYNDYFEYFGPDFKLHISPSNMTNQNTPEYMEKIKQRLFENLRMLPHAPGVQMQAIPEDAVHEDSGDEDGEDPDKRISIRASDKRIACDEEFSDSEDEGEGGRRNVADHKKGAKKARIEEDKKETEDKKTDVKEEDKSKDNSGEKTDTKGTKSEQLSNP
T4 sequence (Q13547 whole entry): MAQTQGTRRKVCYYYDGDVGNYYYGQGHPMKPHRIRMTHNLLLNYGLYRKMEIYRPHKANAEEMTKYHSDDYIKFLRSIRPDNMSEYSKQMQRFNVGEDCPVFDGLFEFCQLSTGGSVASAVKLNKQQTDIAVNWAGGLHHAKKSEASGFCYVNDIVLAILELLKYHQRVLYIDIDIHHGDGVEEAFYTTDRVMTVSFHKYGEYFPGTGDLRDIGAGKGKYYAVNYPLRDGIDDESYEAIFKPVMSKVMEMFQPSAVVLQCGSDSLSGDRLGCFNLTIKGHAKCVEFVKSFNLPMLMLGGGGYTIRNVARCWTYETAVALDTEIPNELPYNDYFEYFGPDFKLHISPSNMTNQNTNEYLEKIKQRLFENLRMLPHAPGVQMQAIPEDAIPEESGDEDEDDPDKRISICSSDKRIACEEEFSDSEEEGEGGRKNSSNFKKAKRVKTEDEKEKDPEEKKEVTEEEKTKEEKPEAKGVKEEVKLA
T2 sequence (O15379 whole entry): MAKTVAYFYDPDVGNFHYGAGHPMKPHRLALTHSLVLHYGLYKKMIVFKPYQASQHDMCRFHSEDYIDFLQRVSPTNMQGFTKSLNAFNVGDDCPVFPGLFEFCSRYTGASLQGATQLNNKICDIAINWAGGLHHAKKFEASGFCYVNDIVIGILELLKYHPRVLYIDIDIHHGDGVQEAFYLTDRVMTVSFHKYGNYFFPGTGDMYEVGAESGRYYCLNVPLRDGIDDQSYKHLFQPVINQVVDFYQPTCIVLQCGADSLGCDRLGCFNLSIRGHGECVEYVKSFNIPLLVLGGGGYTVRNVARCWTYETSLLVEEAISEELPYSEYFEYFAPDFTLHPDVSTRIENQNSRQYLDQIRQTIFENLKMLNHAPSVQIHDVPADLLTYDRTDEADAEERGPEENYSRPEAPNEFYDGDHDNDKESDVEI

SMILES | Activity (Homo sapiens [1]) [%] | Activity (Homo sapiens [2]) [%] | Activity (Histone deacetylase 2 [3]) [%] | Activity (Histone deacetylase 3 [4]) [%] | Activity (Homo sapiens [5]) [%] | Activity (Homo sapiens [6]) [%] | IC50 [7] [µM] | Activity [8] [%] | Activity (Histone deacetylase 1 [9]) [%] | Activity (Homo sapiens [10]) [%] | Activity (Histone deacetylase 1 [11]) [%] | Activity (Histone deacetylase 3 [12]) [%] | Activity (Histone deacetylase 2 [13]) [%] | Activity (Homo sapiens [14]) [%] | Activity (Homo sapiens [15]) [%] | Activity (Homo sapiens [16]) [%] | Activity [17] [%] | Activity (Homo sapiens [18]) [%]
O=C(CCCC(CCC(=O)Nc1ccccc1)c1ccccc1)NO (centres undefined) | 31 | 53 | 85 | 86 | 74 | 94 | 2.2 | 63 | 83 | 15 | – | – | – | – | – | – | – | –
CC(CCCC(=O)NO)CCC(=O)Nc1ccccc1 (centres undefined) | – | – | – | – | – | 14 | – | – | – | – | 67 | 80 | 81 | 15 | 68 | 44 | 63 | 85
